Assay results reported in ChEMBL document CHEMBL1148668, “The identification of pyrimidine-diazabicyclo[3.3.0]octane derivatives as 5-HT2C receptor agonists” (Bioorg Med Chem Lett, 2006).
Active and inactive are the calls of the source. The calls are words filed in the database; no cut-off is given here.

Key:
[1] = biological target: 5-hydroxytryptamine receptor 2A (Homo sapiens, UniProt P28223); assay: Induction of 5HT2A receptor mediated increase in intracellular calcium concentration in CHO cells; assay type: functional, cell-based
Summary of the method: (§1)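 Recombinant cell lines stably expressed the respective 5-HT2 receptor subtype. Agonist-induced rises in intracellular calcium were read with a fluorescence-based assay.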

[2] = biological target: T1, 5-hydroxytryptamine receptor 2C (Homo sapiens, UniProt P28335); assay: Induction of 5HT2C receptor mediated increase in intracellular calcium concentration in HEK293 cells; assay type: functional, cell-based; summary of the method: as §1
T1 sequence (P28335 whole entry): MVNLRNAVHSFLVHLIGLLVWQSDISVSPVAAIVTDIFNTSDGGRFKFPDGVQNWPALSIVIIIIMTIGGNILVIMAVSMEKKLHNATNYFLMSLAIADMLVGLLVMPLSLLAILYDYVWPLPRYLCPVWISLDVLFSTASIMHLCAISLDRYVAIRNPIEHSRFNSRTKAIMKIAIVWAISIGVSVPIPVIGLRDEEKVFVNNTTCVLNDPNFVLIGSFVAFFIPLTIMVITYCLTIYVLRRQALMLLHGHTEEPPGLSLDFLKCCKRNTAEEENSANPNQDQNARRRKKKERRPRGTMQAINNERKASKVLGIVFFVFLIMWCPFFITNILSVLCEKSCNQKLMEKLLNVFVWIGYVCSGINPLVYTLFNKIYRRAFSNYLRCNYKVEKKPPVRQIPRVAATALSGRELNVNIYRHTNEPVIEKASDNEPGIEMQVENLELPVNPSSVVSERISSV

[3] = biological target: 5-hydroxytryptamine receptor 2B (Homo sapiens, UniProt P41595); assay: Induction of 5HT2B receptor mediated increase in intracellular calcium concentration in CHO cells; assay type: functional, cell-based; summary of the method: as §1
[4] = test system: Rattus norvegicus; assay: Reduction in food consumption in ip dosed Sprague-Dawley rat; assay type: functional, organism-based
Summary of the method: (§2)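 Male Sprague–Dawley rats, n = 10/group, were given vehicle, fenfluramine (positive control) or test compound intraperitoneally about 30 min before onset of the 12 h dark cycle. This was a 24 h acute feeding study, with food consumption recorded at 4 and 24 h.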

[5] = Clearance in rat at 1.2 mg/kg, iv; assay type: ADME, organism-based; design: dose 1.2 mg/kg, route intravenous; details: in vivo
[6] = test system: Rattus norvegicus; assay: Reduction in food consumption in Sprague-Dawley rat at 20 mg/kg, ip after 24 hrs; assay type: functional, organism-based; design: dose 20 mg/kg; summary of the method: as §2
[7] = Half life in rat at 1.2 mg/kg, iv; assay type: ADME, organism-based; design: dose 1.2 mg/kg, route intravenous; details: in vivo
[8] = Oral bioavailability in rat at 10.6 mg/kg, po; assay type: ADME, organism-based; details: in vivo
[9] = test system: Rattus norvegicus; assay: Reduction in food consumption in Sprague-Dawley rat at 20 mg/kg, ip after 4 hrs; assay type: functional, organism-based; design: dose 20 mg/kg; summary of the method: as §2
[10] = Brain to plasma AUC ratio in rat at 1.2 mg/kg, iv; assay type: ADME, organism-based; design: dose 1.2 mg/kg, route intravenous; details: brain and plasma, read-out: Ratio AUC
Summary of the method: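 Brain exposure was taken from cortex tissue. The ratio is AUC in cortex divided by AUC in plasma, after a single intravenous dose in rat.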

5-hydroxytryptamine receptor 2A, sequence (P28223 whole entry): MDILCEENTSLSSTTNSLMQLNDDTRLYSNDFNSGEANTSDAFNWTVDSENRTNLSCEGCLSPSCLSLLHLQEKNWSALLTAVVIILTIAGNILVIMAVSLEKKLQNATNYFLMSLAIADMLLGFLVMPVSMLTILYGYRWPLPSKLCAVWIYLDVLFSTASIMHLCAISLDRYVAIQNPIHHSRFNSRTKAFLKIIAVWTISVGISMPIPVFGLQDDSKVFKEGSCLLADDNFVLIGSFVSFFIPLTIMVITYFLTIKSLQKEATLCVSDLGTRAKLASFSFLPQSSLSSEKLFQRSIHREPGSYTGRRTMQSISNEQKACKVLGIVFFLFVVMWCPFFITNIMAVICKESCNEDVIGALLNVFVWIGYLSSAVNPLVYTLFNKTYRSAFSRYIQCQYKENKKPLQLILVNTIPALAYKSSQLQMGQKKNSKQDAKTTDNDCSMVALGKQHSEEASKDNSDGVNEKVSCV
5-hydroxytryptamine receptor 2B, sequence (P41595 whole entry): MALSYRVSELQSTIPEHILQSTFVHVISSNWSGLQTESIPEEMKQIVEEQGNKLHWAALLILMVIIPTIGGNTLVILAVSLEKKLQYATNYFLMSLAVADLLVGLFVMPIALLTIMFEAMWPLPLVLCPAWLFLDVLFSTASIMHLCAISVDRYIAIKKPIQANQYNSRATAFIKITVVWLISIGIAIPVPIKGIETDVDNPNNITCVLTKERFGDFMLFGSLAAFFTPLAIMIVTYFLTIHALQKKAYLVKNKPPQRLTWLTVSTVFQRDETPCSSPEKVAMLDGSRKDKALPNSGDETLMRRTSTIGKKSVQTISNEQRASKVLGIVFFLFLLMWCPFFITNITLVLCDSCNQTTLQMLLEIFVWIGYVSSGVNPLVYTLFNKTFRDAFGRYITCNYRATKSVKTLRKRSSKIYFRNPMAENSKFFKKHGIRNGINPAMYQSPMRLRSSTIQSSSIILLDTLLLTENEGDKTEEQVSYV

C[C@@H]1C[C@H]2CNC[C@H]2N1c1nccc(C(F)(F)F)n1
EC50 [1]: 25 nM
EC50 [2]: 57 nM
EC50 [3]: 48 nM

FC(F)(F)c1cccc([C@H]2CC[C@H]3CNC[C@H]32)c1
EC50 [1]: 1080 nM
EC50 [2]: 420 nM
EC50 [3]: 187 nM

Fc1ccc(F)c(-c2ccnc(N3CC[C@H]4CNC[C@H]43)n2)c1
EC50 [2]: > 1000 nM

Fc1cccc(N2CC[C@H]3CNC[C@H]32)c1
EC50 [1]: 1120 nM
EC50 [2]: 319 nM
EC50 [3]: 108 nM

Clc1ccc(Cl)c(-c2ccnc(N3CC[C@H]4CNC[C@H]43)n2)c1
EC50 [2]: > 1000 nM

Clc1cccc(N2CC[C@H]3CNC[C@H]32)c1
EC50 [1]: 416 nM
EC50 [2]: 503 nM
EC50 [3]: 59 nM

C[C@H]1C[C@H]2CNC[C@H]2N1c1nccc(C(F)(F)F)n1
EC50 [1]: 40 nM
EC50 [2]: 22 nM
EC50 [3]: 151 nM

FC(F)(F)c1ccnc(N2CCC3CNCC32)n1 (racemic)
EC50 [1]: 220 nM
EC50 [2]: 180 nM
EC50 [3]: 320 nM

Clc1ccc(Cl)c(-c2ccnc(N3C[C@@H]4CCN[C@@H]4C3)n2)c1
EC50 [2]: > 20000 nM

FC(F)(F)c1ccnc(N2CC[C@H]3CNC[C@H]32)n1
Activity [4]: Dose-dependent effect
clearance [5]: 6.71 mL/min/kg
EC50 [1]: 116 nM
Activity [6]: Active
half-life [7]: 1.1 h
bioavailability [8]: 6%
Activity [9]: Active
EC50 [2]: 23 nM
EC50 [3]: 62 nM
Kp [10]: 14.5

FC(F)(F)c1cccc(N2CC[C@H]3CNC[C@H]32)c1
EC50 [1]: 168 nM
EC50 [2]: 103 nM
EC50 [3]: 65 nM

Fc1ccc(F)c(-c2ccnc(N3C[C@@H]4CCN[C@@H]4C3)n2)c1
EC50 [2]: > 20000 nM

FC(F)(F)c1ccnc(N2CC[C@@H]3CNC[C@@H]32)n1
EC50 [2]: 519 nM

FC(F)(F)c1ccnc(N2C[C@@H]3CCN[C@@H]3C2)n1
EC50 [2]: > 20000 nM
